Measurements as given in ChEMBL document CHEMBL5058577, “EUbOPEN Chemogenomics Library 2 (Multiplex)” (2022).

Tested on: U2OS
Test: Multiplex assay against U2OS
Type: toxicity, cell-based
Conditions: human
Outline: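 Phenotypes for tubulin, mitochondrial mass and membrane permeability are expressed as per cents of healthy-nucleus cells. Cells were stained live at seeding with Hoechst33342, BioTracker Green Microtubule Cytoskeleton Dye, MitoTracker Red and Annexin V Alexa Fluor 680, then imaged after compound addition on a CQ1 microscope at 37°C and 5% CO2. Machine-learning gating in CellPathfinder separated Hoechst high-intensity objects from normal cells, divided normal cells by nuclear state (healthy, pyknosed, fragmented) and divided pyknosed cells into mitotic or apoptotic.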

[1] = 12 h, 1 µM, compound concentration 1 uM, replicate 1
[2] = 12 h, 1 µM, compound concentration 1 uM, replicate 2
[3] = 12 h, 10 µM, compound concentration 10 uM, replicate 1
[4] = 12 h, 10 µM, compound concentration 10 uM, replicate 2
[5] = 24 h, 1 µM, compound concentration 1 uM, replicate 1
[6] = 24 h, 1 µM, compound concentration 1 uM, replicate 2
[7] = 24 h, 10 µM, compound concentration 10 uM, replicate 1
[8] = 24 h, 10 µM, compound concentration 10 uM, replicate 2
[9] = 48 h, 1 µM, compound concentration 1 uM, replicate 1
[10] = 48 h, 1 µM, compound concentration 1 uM, replicate 2
[11] = 48 h, 10 µM, compound concentration 10 uM, replicate 1
[12] = 48 h, 10 µM, compound concentration 10 uM, replicate 2

Q: With `O=C(NCCO)c1cccc(-c2cc(Nc3ccc(OC(F)(F)F)cc3)ncn2)c1` as the molecule, how does the “Population Apoptotic (%)” value [1] read?
A: 64%

Q: And the “Population Fragmented Nuclei (%)” value [1]?
A: 13%

Q: And the “Population Healthy Nuclei (%)” value [1]?
A: 72%

Q: And the “Population Hoechst High Intensity Objects (%)” value [1]?
A: 1%

Q: What about the “Population Membrane Permeable-Phenotype (%)” value [1] of the same molecule?
A: 3%

Q: And the “Population Mitochondria Different-Phenotype (%)” value [1]?
A: 3%

Q: And the “Population Mitotic Cells (%)” value [1]?
A: 35%

Q: And the “Population Normal (%)” value [1]?
A: 98%

Q: What about the “Population Pyknosed Nuclei (%)” value [1] of the same molecule?
A: 13%

Q: What about the “Population Tubulin-Different-Phenotype (%)” value [1] of the same molecule?
A: 1%

Q: And the “Total Cell Count” value [1]?
A: 213

Q: What about the “Population Apoptotic (%)” value [2] of the same molecule?
A: 84%

Q: What about the “Population Fragmented Nuclei (%)” value [2] of the same molecule?
A: 15%

Q: What about the “Population Healthy Nuclei (%)” value [2] of the same molecule?
A: 73%

Q: And the “Population Membrane Permeable-Phenotype (%)” value [2]?
A: 4%

Q: And the “Population Mitotic Cells (%)” value [2]?
A: 15%

Q: And the “Population Pyknosed Nuclei (%)” value [2]?
A: 10%

Q: What about the “Population Tubulin-Different-Phenotype (%)” value [2] of the same molecule?
A: 4%

Q: And the “Total Cell Count” value [2]?
A: 128

Q: What about the “Population Apoptotic (%)” value [3] of the same molecule?
A: 84%

Q: And the “Population Fragmented Nuclei (%)” value [3]?
A: 21%

Q: And the “Population Healthy Nuclei (%)” value [3]?
A: 66%

Q: What about the “Population Hoechst High Intensity Objects (%)” value [3] of the same molecule?
A: 4%

Q: And the “Population Membrane Permeable-Phenotype (%)” value [3]?
A: 9%

Q: And the “Population Mitochondria Different-Phenotype (%)” value [3]?
A: 7%

Q: What about the “Population Mitotic Cells (%)” value [3] of the same molecule?
A: 15%

Q: What about the “Population Normal (%)” value [3] of the same molecule?
A: 95%

Q: What about the “Population Pyknosed Nuclei (%)” value [3] of the same molecule?
A: 12%

Q: What about the “Population Tubulin-Different-Phenotype (%)” value [3] of the same molecule?
A: 6%

Q: What about the “Total Cell Count” value [3] of the same molecule?
A: 274

Q: And the “Population Apoptotic (%)” value [4]?
A: 100%

Q: What about the “Population Fragmented Nuclei (%)” value [4] of the same molecule?
A: 20%

Q: And the “Population Healthy Nuclei (%)” value [4]?
A: 68%

Q: What about the “Population Hoechst High Intensity Objects (%)” value [4] of the same molecule?
A: 2%

Q: And the “Population Mitochondria Different-Phenotype (%)” value [4]?
A: 15%

Q: And the “Population Mitotic Cells (%)” value [4]?
A: 0%

Q: And the “Population Normal (%)” value [4]?
A: 97%

Q: What about the “Population Tubulin-Different-Phenotype (%)” value [4] of the same molecule?
A: 3%

Q: What about the “Total Cell Count” value [4] of the same molecule?
A: 77

Q: What about the “Population Apoptotic (%)” value [5] of the same molecule?
A: 70%

Q: And the “Population Fragmented Nuclei (%)” value [5]?
A: 16%

Q: And the “Population Healthy Nuclei (%)” value [5]?
A: 73%

Q: And the “Population Hoechst High Intensity Objects (%)” value [5]?
A: 1%

Q: And the “Population Membrane Permeable-Phenotype (%)” value [5]?
A: 3%

Q: What about the “Population Mitochondria Different-Phenotype (%)” value [5] of the same molecule?
A: 3%

Q: What about the “Population Mitotic Cells (%)” value [5] of the same molecule?
A: 29%

Q: What about the “Population Normal (%)” value [5] of the same molecule?
A: 98%

Q: What about the “Population Pyknosed Nuclei (%)” value [5] of the same molecule?
A: 9%

Q: What about the “Population Tubulin-Different-Phenotype (%)” value [5] of the same molecule?
A: 2%

Q: And the “Total Cell Count” value [5]?
A: 256

Q: And the “Population Apoptotic (%)” value [6]?
A: 86%

Q: And the “Population Fragmented Nuclei (%)” value [6]?
A: 20%

Q: What about the “Population Healthy Nuclei (%)” value [6] of the same molecule?
A: 69%

Q: What about the “Population Membrane Permeable-Phenotype (%)” value [6] of the same molecule?
A: 7%

Q: What about the “Population Mitochondria Different-Phenotype (%)” value [6] of the same molecule?
A: 5%

Q: And the “Population Mitotic Cells (%)” value [6]?
A: 13%

Q: And the “Population Tubulin-Different-Phenotype (%)” value [6]?
A: 4%

Q: What about the “Total Cell Count” value [6] of the same molecule?
A: 156

Q: And the “Population Apoptotic (%)” value [7]?
A: 82%

Q: And the “Population Fragmented Nuclei (%)” value [7]?
A: 22%

Q: What about the “Population Healthy Nuclei (%)” value [7] of the same molecule?
A: 64%

Q: And the “Population Hoechst High Intensity Objects (%)” value [7]?
A: 4%

Q: And the “Population Membrane Permeable-Phenotype (%)” value [7]?
A: 6%

Q: And the “Population Mitochondria Different-Phenotype (%)” value [7]?
A: 3%

Q: And the “Population Mitotic Cells (%)” value [7]?
A: 17%

Q: And the “Population Normal (%)” value [7]?
A: 95%

Q: What about the “Population Pyknosed Nuclei (%)” value [7] of the same molecule?
A: 12%

Q: And the “Population Tubulin-Different-Phenotype (%)” value [7]?
A: 1%

Q: And the “Total Cell Count” value [7]?
A: 344

Q: And the “Population Apoptotic (%)” value [8]?
A: 100%

Q: What about the “Population Fragmented Nuclei (%)” value [8] of the same molecule?
A: 15%

Q: And the “Population Healthy Nuclei (%)” value [8]?
A: 78%

Q: And the “Population Hoechst High Intensity Objects (%)” value [8]?
A: 1%

Q: What about the “Population Membrane Permeable-Phenotype (%)” value [8] of the same molecule?
A: 12%

Q: And the “Population Mitochondria Different-Phenotype (%)” value [8]?
A: 13%

Q: What about the “Population Mitotic Cells (%)” value [8] of the same molecule?
A: 0%

Q: What about the “Population Normal (%)” value [8] of the same molecule?
A: 98%

Q: What about the “Population Pyknosed Nuclei (%)” value [8] of the same molecule?
A: 5%

Q: What about the “Population Tubulin-Different-Phenotype (%)” value [8] of the same molecule?
A: 4%

Q: What about the “Total Cell Count” value [8] of the same molecule?
A: 96

Q: And the “Population Apoptotic (%)” value [9]?
A: 88%

Q: And the “Population Fragmented Nuclei (%)” value [9]?
A: 15%

Q: And the “Population Healthy Nuclei (%)” value [9]?
A: 75%

Q: And the “Population Hoechst High Intensity Objects (%)” value [9]?
A: 2%

Q: What about the “Population Membrane Permeable-Phenotype (%)” value [9] of the same molecule?
A: 6%

Q: And the “Population Mitochondria Different-Phenotype (%)” value [9]?
A: 3%

Q: And the “Population Mitotic Cells (%)” value [9]?
A: 11%

Q: And the “Population Normal (%)” value [9]?
A: 97%

Q: And the “Population Pyknosed Nuclei (%)” value [9]?
A: 8%

Q: And the “Population Tubulin-Different-Phenotype (%)” value [9]?
A: 4%

Q: And the “Total Cell Count” value [9]?
A: 417

Q: What about the “Population Apoptotic (%)” value [10] of the same molecule?
A: 96%

Q: And the “Population Fragmented Nuclei (%)” value [10]?
A: 20%

Q: And the “Population Healthy Nuclei (%)” value [10]?
A: 65%

Q: What about the “Population Membrane Permeable-Phenotype (%)” value [10] of the same molecule?
A: 9%

Q: What about the “Population Mitochondria Different-Phenotype (%)” value [10] of the same molecule?
A: 4%

Q: What about the “Population Mitotic Cells (%)” value [10] of the same molecule?
A: 3%

Q: What about the “Population Pyknosed Nuclei (%)” value [10] of the same molecule?
A: 14%

Q: What about the “Population Tubulin-Different-Phenotype (%)” value [10] of the same molecule?
A: 6%

Q: And the “Total Cell Count” value [10]?
A: 206

Q: And the “Population Apoptotic (%)” value [11]?
A: 92%

Q: And the “Population Fragmented Nuclei (%)” value [11]?
A: 18%

Q: What about the “Population Healthy Nuclei (%)” value [11] of the same molecule?
A: 72%

Q: What about the “Population Hoechst High Intensity Objects (%)” value [11] of the same molecule?
A: 3%

Q: What about the “Population Membrane Permeable-Phenotype (%)” value [11] of the same molecule?
A: 8%

Q: And the “Population Mitochondria Different-Phenotype (%)” value [11]?
A: 3%

Q: What about the “Population Mitotic Cells (%)” value [11] of the same molecule?
A: 7%

Q: What about the “Population Normal (%)” value [11] of the same molecule?
A: 96%

Q: And the “Population Pyknosed Nuclei (%)” value [11]?
A: 9%

Q: What about the “Population Tubulin-Different-Phenotype (%)” value [11] of the same molecule?
A: 6%

Q: And the “Total Cell Count” value [11]?
A: 473

Q: What about the “Population Apoptotic (%)” value [12] of the same molecule?
A: 91%

Q: And the “Population Fragmented Nuclei (%)” value [12]?
A: 26%

Q: What about the “Population Healthy Nuclei (%)” value [12] of the same molecule?
A: 64%

Q: What about the “Population Hoechst High Intensity Objects (%)” value [12] of the same molecule?
A: 2%

Q: What about the “Population Membrane Permeable-Phenotype (%)” value [12] of the same molecule?
A: 5%

Q: What about the “Population Mitochondria Different-Phenotype (%)” value [12] of the same molecule?
A: 7%

Q: What about the “Population Mitotic Cells (%)” value [12] of the same molecule?
A: 8%

Q: What about the “Population Normal (%)” value [12] of the same molecule?
A: 97%

Q: What about the “Population Pyknosed Nuclei (%)” value [12] of the same molecule?
A: 8%

Q: And the “Population Tubulin-Different-Phenotype (%)” value [12]?
A: 1%

Q: And the “Total Cell Count” value [12]?
A: 143
